Data as given in ChEMBL document CHEMBL1124846, “Synthesis, antiproliferative, and antiviral activity of certain 4-substituted and 4,5-disubstituted 7-[(1,3-dihydroxy-2-propoxy)methyl]pyrrolo[2,3-d]pyrimidines” (J Med Chem, 1990).
Several values for one entry are separate records, joined by “and”; a condition that tells them apart may be missing. Equal entries are not always repeated.

Columns and labels:
Human alphaherpesvirus 1 [1] = experiment: Inhibition of herpes simplex virus (HSV-1) in plaque reduction assay; type: functional, organism-based
Method in brief: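 HSV-1 S-148 strain plaque reduction in BSC-1 monkey kidney monolayers, with about 100 PFU inoculum and compound dissolved in the overlay medium. IC50 came from linear regression of percent inhibition against log concentration, with a positive control in each set.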

[2] = Cytotoxic activity against BSC cells; type: cell-based; conditions: Cercopithecidae
Method in brief: (§1)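 Cytotoxicity was scored visually in uninfected HFF or BSC-1 monolayers within the plaque-reduction assays. Drug-induced cytopathology was read at 35- and 60-fold magnification on a 0 to 4+ scale on the day plaques were stained and counted.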

L1210 [3] = experiment: In vitro inhibition of L1210 cell growth.; type: functional, Mus musculus; set-up: concentration or dose not given beside the values
Method in brief: (§2)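 Murine L1210 leukemia cells in static suspension culture in Fischer's medium with compound for 4 days. Growth rate is the ratio of control to treated population doubling time; where the rate changed, the final rate was used. IC50 is the concentration giving 50% of control growth rate; single-concentration value at 100 μM.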

[4] = Cytotoxic activity against HFF cells.; type: cell-based; conditions: Homo sapiens; method in brief: as §1
Human betaherpesvirus 5 = experiment: Inhibition of human cytomegalovirus (HCMV) in plaque reduction assay; type: functional, organism-based
Method in brief: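 HCMV Towne strain (plaque-purified P0) plaque reduction in HFF monolayers in MEM(E) with 10% FBS. Inoculum held about 50 PFU, with compound dissolved in the overlay medium. IC50 came from linear regression of percent inhibition against log concentration, with ganciclovir or acyclovir positive controls in every set; two to five experiments.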

L1210 [5] = experiment: In vitro inhibition of L1210 cell growth to half of the control rate; type: functional, cell-based; conditions: Mus musculus; method in brief: as §2
Mus musculus [6] = experiment: Compound was evaluated for 15 mice treated ip twice daily for 5 days at a dose of 0.6 mg/kg at 24 h followed (MCMV) virus inoculation; type: functional; conditions: route intraperitoneal
Method in brief: (§3)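 Three-week-old female Swiss Webster mice inoculated ip with 2×10^5 PFU MCMV Smith strain. Groups of 15 dosed ip twice daily for 5 days, starting 6, 24 or 48 h post-inoculation. Held 21 days with daily mortality checks. Final mortality and mean day of death (dying animals) computed. Mortality versus placebo by Fisher Exact Test, MDD by Mann–Whitney U-rank test.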

Mus musculus [7] = experiment: Compound was evaluated for percent mortality of mice inoculated with murine cytomegalovirus at a concentration of 0.6 mg/kg at 48 h; type: organism-based; set-up: dose 0.6 mg/kg; conditions: in vivo; method in brief: as §3
Mus musculus [8] = experiment: Compound was evaluated for mean day of death at 5.6 mg/kg at 24 h; type: functional; method in brief: as §3
Mus musculus [9] = experiment: Compound was evaluated for percent mortality of mice inoculated with murine cytomegalovirus at a concentration of 5.6 mg/kg at 6 h; type: ADME, organism-based; set-up: dose 5.6 mg/kg; conditions: in vivo
Method in brief: (§4)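 Three-week-old female Swiss Webster mice infected ip with 2×10^5 PFU MCMV Smith strain; groups of 15 given drug ip twice daily for 5 days, starting 6, 24 or 48 h after inoculation. Toxicity controls received drug without virus. Mortality followed daily for 21 days; final mortality compared with placebo by Fisher Exact Test.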

Mus musculus [10] = experiment: Compound was evaluated for 15 mice treated ip twice daily for 5 days at a dose of 0.6 mg/kg at 48 h followed (MCMV) virus inoculation; type: functional; conditions: route intraperitoneal; method in brief: as §3
Mus musculus [11] = experiment: Compound was evaluated for mean day of death at 5.6 mg/kg at 48 h; type: functional; method in brief: as §3
Mus musculus [12] = experiment: Compound was evaluated for percent mortality of mice inoculated with murine cytomegalovirus at a concentration of 1.9 mg/kg at 6 h; type: organism-based; set-up: dose 1.9 mg/kg; conditions: in vivo; method in brief: as §3
Mus musculus [13] = experiment: Compound was evaluated for 15 mice treated ip twice daily for 5 days at a dose of 1.9 mg/kg at 6 hr followed (MCMV) virus inoculation; type: functional; conditions: route intraperitoneal; method in brief: as §3
Mus musculus [14] = experiment: Compound was evaluated for 15 mice treated ip twice daily for 5 days at a dose of 5.6 mg/kg at 24 hr followed (MCMV) virus inoculation; type: functional; conditions: route intraperitoneal; method in brief: as §3
Mus musculus [15] = experiment: Compound was evaluated for percent mortality of mice inoculated with murine cytomegalovirus at a concentration of 5.6 mg/kg at 24 h; type: ADME, organism-based; set-up: dose 5.6 mg/kg; conditions: in vivo; method in brief: as §4
Mus musculus [16] = experiment: Compound was evaluated for percent mortality of mice inoculated with murine cytomegalovirus at a concentration of 16.7 mg/kg at 6 h; type: organism-based; set-up: dose 16.7 mg/kg; conditions: in vivo; method in brief: as §3
Mus musculus [17] = experiment: Compound was evaluated for percent mortality of mice inoculated with murine cytomegalovirus at a concentration of 16.7 mg/kg at 24 h; type: organism-based; set-up: dose 16.7 mg/kg; conditions: in vivo; method in brief: as §3
Mus musculus [18] = experiment: Compound was evaluated for 15 mice treated ip twice daily for 5 days at a dose of 16.7 mg/kg at 6 hr followed (MCMV) virus inoculation; type: functional; conditions: route intraperitoneal; method in brief: as §3
Mus musculus [19] = experiment: Compound was evaluated for percent mortality of mice inoculated with murine cytomegalovirus at a concentration of 5.6 mg/kg at 48 h; type: ADME, organism-based; set-up: dose 5.6 mg/kg; conditions: in vivo; method in brief: as §4
Mus musculus [20] = experiment: Compound was evaluated for mean day of death at 16.7 mg/kg at 48 h; type: functional; method in brief: as §3
Neoplastic cell line = experiment: Compound was evaluated for cytotoxic activity against KB cells; type: cell-based; conditions: Homo sapiens
Method in brief: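 KB cells grown in MEM(H) + 5% FBS. Compound effects measured on radiolabelled precursor incorporation into DNA, RNA and protein. IC50s from linear regression of percent inhibition vs log concentration. The three IC50s were averaged, with 2–5 experiments averaged. Runs rejected if the acyclovir/ganciclovir control deviated >1.5 SD from its mean.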

Mus musculus [21] = experiment: Compound was evaluated for mean day of death at 1.9 mg/kg at 24 h; type: functional; method in brief: as §3
Human alphaherpesvirus 1 [22] = experiment: Inhibition of herpes simplex virus (HSV-1) in yield reduction assay; type: functional, organism-based
Mus musculus [23] = experiment: Compound was evaluated for mean day of death at 0.6 mg/kg at 48 h; type: functional; method in brief: as §3
Mus musculus [24] = experiment: Compound was evaluated for percent mortality of mice inoculated with murine cytomegalovirus at a concentration of 16.7 mg/kg at 48 h; type: organism-based; set-up: dose 16.7 mg/kg; conditions: in vivo; method in brief: as §3
Mus musculus [25] = experiment: Compound was evaluated for mean day of death at 0.6 mg/kg at 24 h; type: functional; method in brief: as §3
Mus musculus [26] = experiment: Compound was evaluated for mean day of death at 1.9 mg/kg at 6 h; type: functional; method in brief: as §3
Mus musculus [27] = experiment: Compound was evaluated for percent mortality of mice inoculated with murine cytomegalovirus at a concentration of 0.6 mg/kg at 24 h; type: organism-based; set-up: dose 0.6 mg/kg; conditions: in vivo; method in brief: as §3
Mus musculus [28] = experiment: Compound was evaluated for 15 mice treated ip twice daily for 5 days at a dose of 1.9 mg/kg at 48 hr followed (MCMV) virus inoculation; type: functional; conditions: route intraperitoneal; method in brief: as §3
Mus musculus [29] = experiment: Compound was evaluated for 15 mice treated ip twice daily for 5 days at a dose of 16.7 mg/kg at 24 hr followed (MCMV) virus inoculation; type: functional; conditions: route intraperitoneal; method in brief: as §3
Mus musculus [30] = experiment: Compound was evaluated for percent mortality of mice inoculated with murine cytomegalovirus at a concentration of 1.9 mg/kg at 24 h; type: organism-based; set-up: dose 1.9 mg/kg; conditions: in vivo; method in brief: as §3
Mus musculus [31] = experiment: Compound was evaluated for 15 mice treated ip twice daily for 5 days at a dose of 0.6 mg/kg at 6 hr followed (MCMV) virus inoculation; type: functional; conditions: route intraperitoneal; method in brief: as §3
[32] = Compound was evaluated for cytotoxic activity against BSC cells; type: cell-based; conditions: Cercopithecidae
Method in brief: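 Visual cytotoxicity in uninfected areas of plaque-reduction cultures. HFF cells grown in MEM(E) + 10% FBS for HCMV (Towne) assays; BSC-1 cells for HSV-1 (S-148) assays. Drug in overlay medium. Cytopathology scored 0 to 4+ at 35- and 60-fold magnification on the staining day.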

Mus musculus [33] = experiment: Compound was evaluated for 15 mice treated ip twice daily for 5 days at a dose of 16.7 mg/kg at 48 hr followed (MCMV) virus inoculation; type: functional; conditions: route intraperitoneal; method in brief: as §3
Mus musculus [34] = experiment: Compound was evaluated for mean day of death at 1.9 mg/kg at 48 h; type: functional; method in brief: as §3
Mus musculus [35] = experiment: Compound was evaluated for 15 mice treated ip twice daily for 5 days at a dose of 1.9 mg/kg at 24 hr followed (MCMV) virus inoculation; type: functional; conditions: route intraperitoneal; method in brief: as §3
Mus musculus [36] = experiment: Compound was evaluated for percent mortality of mice inoculated with murine cytomegalovirus at a concentration of 0.6 mg/kg at 6 h; type: organism-based; set-up: dose 0.6 mg/kg; conditions: in vivo; method in brief: as §3
Mus musculus [37] = experiment: Compound was evaluated for mean day of death at 16.7 mg/kg at 6 h; type: functional; method in brief: as §3
Mus musculus [38] = experiment: Compound was evaluated for 15 mice treated ip twice daily for 5 days at a dose of 5.6 mg/kg at 6 hr followed (MCMV) virus inoculation; type: functional; conditions: route intraperitoneal; method in brief: as §3
Mus musculus [39] = experiment: Compound was evaluated for mean day of death at 16.7 mg/kg at 24 h; type: functional; method in brief: as §3
Mus musculus [40] = experiment: Compound was evaluated for percent mortality of mice inoculated with murine cytomegalovirus at a concentration of 1.9 mg/kg at 48 h; type: organism-based; set-up: dose 1.9 mg/kg; conditions: in vivo; method in brief: as §3
Mus musculus [41] = experiment: Compound was evaluated for mean day of death at 5.6 mg/kg at 6 h; type: functional; method in brief: as §3
Mus musculus [42] = experiment: Compound was evaluated for 15 mice treated ip twice daily for 5 days at a dose of 5.6 mg/kg at 48 hr followed (MCMV) virus inoculation; type: functional; conditions: route intraperitoneal; method in brief: as §3
Mus musculus [43] = experiment: Compound was evaluated for mean day of death at 0.6 mg/kg at 6 h; type: functional; method in brief: as §3

## CNc1ncnc2c1c(Br)cn2COC(CO)CO
Human alphaherpesvirus 1 [1]
  IC50: > 100 µM
[2]
  IC50: > 100 µM
L1210 [3]
  Activity: 100%
[4]
  IC50: > 100 µM
Human betaherpesvirus 5; Human betaherpesvirus 5
  IC50: > 100 µM

## OCC(CO)OCn1cc(Cl)c2c(NO)ncnc21
L1210 [3]
  Activity: 41%
[4]
  IC50: > 100 µM
Human betaherpesvirus 5
  IC50: 56 µM and 24 µM and 50 µM
L1210 [5]
  IC50: 75 µM

## Nc1nc2c(ncn2COC(CO)CO)c(=O)[nH]1 [GANCICLOVIR]
Mus musculus [6]
  Activity: 12
Mus musculus [7]
  Mortality: 93%
Mus musculus [8]
  MDD: 5.3
Mus musculus [9]
  Mortality: 33%
Mus musculus [10]
  Activity: 14
Mus musculus [11]
  MDD: 5.5
Human alphaherpesvirus 1 [1]
  IC50: 4.5 µM
Mus musculus [12]
  Mortality: 33%
Mus musculus [13]
  Activity: 5
Mus musculus [14]
  Activity: 7
Mus musculus [15]
  Mortality: 47%
Mus musculus [16]
  Mortality: 27%
Mus musculus [17]
  Mortality: 47%
Mus musculus [18]
  Activity: 4
Mus musculus [19]
  Mortality: 67%
Mus musculus [20]
  MDD: 5.5
Neoplastic cell line
  IC50: > 100 µM
Mus musculus [21]
  MDD: 4.9
Human alphaherpesvirus 1 [22]
  IC90: 1.2 µM
Mus musculus [23]
  MDD: 5.3
Mus musculus [24]
  Mortality: 53%
Mus musculus [25]
  MDD: 5.4
Mus musculus [26]
  MDD: 5.4
Mus musculus [27]
  Mortality: 80%
Mus musculus [28]
  Activity: 11
Mus musculus [29]
  Activity: 7
Human betaherpesvirus 5
  IC50: 8.7 µM
Mus musculus [30]
  Mortality: 80%
Mus musculus [31]
  Activity: 14
[32]
  IC50: > 100 µM
Mus musculus [33]
  Activity: 8
Mus musculus [34]
  MDD: 4.9
Mus musculus [35]
  Activity: 12
Mus musculus [36]
  Mortality: 93%
Mus musculus [37]
  MDD: 3.8
Mus musculus [38]
  Activity: 5
Mus musculus [39]
  MDD: 5.3
Mus musculus [40]
  Mortality: 73%
Mus musculus [41]
  MDD: 4.2
Mus musculus [42]
  Activity: 10
Mus musculus [43]
  MDD: 4.6

## CCNc1ncnc2c1c(Br)cn2COC(CO)CO
Human alphaherpesvirus 1 [1]
  IC50: > 100 µM
[2]
  IC50: > 100 µM
L1210 [3]
  Activity: 95%
[4]
  IC50: > 100 µM
Human betaherpesvirus 5; Human betaherpesvirus 5
  IC50: > 100 µM
